In ChEMBL document CHEMBL4422637, “Identification of dual role of piperazine-linked phenyl cyclopropyl methanone as positive allosteric modulator of 5-HT2C and negative allosteric modulator of 5-HT2B receptors” (Eur J Med Chem, 2019):
Calls of active or inactive are those of the source. The calls are words filed in the database; no cut-off is given here.

Columns and labels:
Rattus norvegicus [1] = test: Induction of anorexia in Sprague-Dawley rat assessed as suppression of food intake at 2 pmol, icv measured after 3 to 6 hrs; format: functional, organism-based
Procedure, shortened: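 Adult SD rats (150-200 g) on a 12 h light/dark cycle at 22 °C, cannulated in the right ventricle. Rats were fasted 4 h with free access to water, then dosed i.c.v. with 2 pmol/rat (2 µL) in aCSF vehicle; lorcaserin 2 pmol/rat served as positive control. Weighed pellets were given 10 min later, and remaining food plus spillage was weighed at 3, 6 and 24 h; n=4.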

[2] = target: T1, 5-hydroxytryptamine receptor 2C (Homo sapiens) (UniProt P28335); test: Agonist activity at 5HT2C receptor (unknown origin) expressed in HEK293 cells co-expressing NFAT-RE at 10 uM after 6 to 12 hrs by Bright-Glo luciferase reporter gene assay; format: cell-based
T1 sequence (whole entry): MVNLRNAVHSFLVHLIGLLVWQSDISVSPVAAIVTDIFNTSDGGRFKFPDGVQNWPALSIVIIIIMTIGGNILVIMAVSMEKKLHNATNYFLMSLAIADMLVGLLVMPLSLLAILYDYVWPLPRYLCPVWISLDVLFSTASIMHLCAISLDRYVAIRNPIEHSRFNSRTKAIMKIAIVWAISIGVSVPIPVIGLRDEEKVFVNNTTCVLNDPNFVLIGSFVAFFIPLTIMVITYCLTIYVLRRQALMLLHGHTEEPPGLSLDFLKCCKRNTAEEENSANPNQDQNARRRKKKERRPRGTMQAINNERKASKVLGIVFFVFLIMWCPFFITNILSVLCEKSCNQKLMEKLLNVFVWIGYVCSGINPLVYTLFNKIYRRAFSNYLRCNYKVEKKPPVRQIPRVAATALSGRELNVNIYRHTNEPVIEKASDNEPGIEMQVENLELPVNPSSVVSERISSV
Procedure, shortened: (§1)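 Primary screen at 5-HT2C in transiently co-transfected HEK293T (receptor plus NFAT-RE luciferase plasmids, 50,000 cells/well). Compounds tested in triplicate at a final 10 µM in HEPES-buffered HBSS pH 7.4 and incubated 6-12 h. Luminescence read within 5 min of Bright-Glo (1 mg/ml final). Signal normalized to the 5-HT maximal response.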

[3] = target: T2, 5-hydroxytryptamine receptor 2A (Homo sapiens, UniProt P28223); test: Positive allosteric modulation of 5HT2A receptor (unknown origin) expressed in HEK293 cells co-expressing NFAT-RE assessed as increase in serotonin-induced reponse after 6 to 12 hrs by Bright-Glo luciferase reporter gene assay; format: cell-based
T2 sequence (P28223 whole entry): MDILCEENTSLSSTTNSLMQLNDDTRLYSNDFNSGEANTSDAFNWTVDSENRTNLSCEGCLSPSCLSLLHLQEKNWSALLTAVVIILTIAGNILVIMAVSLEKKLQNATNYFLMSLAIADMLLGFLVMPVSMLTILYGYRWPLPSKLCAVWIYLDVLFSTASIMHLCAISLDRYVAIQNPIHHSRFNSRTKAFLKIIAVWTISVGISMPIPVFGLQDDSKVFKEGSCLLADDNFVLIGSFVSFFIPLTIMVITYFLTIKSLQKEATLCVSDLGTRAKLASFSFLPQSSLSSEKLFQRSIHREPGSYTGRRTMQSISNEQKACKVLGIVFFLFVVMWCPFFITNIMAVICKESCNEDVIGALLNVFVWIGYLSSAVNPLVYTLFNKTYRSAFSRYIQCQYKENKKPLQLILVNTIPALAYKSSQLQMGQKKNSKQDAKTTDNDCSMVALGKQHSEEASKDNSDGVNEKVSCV
Procedure, shortened: (§2)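 Transiently co-transfected HEK293T cells expressing 5-HT2A, 5-HT2B or 5-HT2C with NFAT-RE luciferase, 50,000 cells/well. Test compound added first at 10 µM, 1 µM or 100 nM, in triplicate. A 5-HT concentration-response (10 µM to 0.01 nM) followed, then 6-12 h incubation. Bright-Glo luminescence was fitted by non-linear regression, with Emax normalized to 5-HT alone (100%). n=3-4.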

Rattus norvegicus [4] = test: Induction of anorexia in Sprague-Dawley rat assessed as suppression of food intake at 2 pmol, icv measured after 24 hrs; format: functional, organism-based
Procedure, shortened: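 Adult SD rats (150-200 g) on a 12 h light/dark cycle at 22 °C, with a cannula in the right ventricle (AP -0.9, ML -1.5, DV -3.5). Rats were food-deprived for 4 h with water available. Compound given i.c.v. at 2 pmol/rat in 2 µL, vehicle aCSF; lorcaserin 2 pmol as positive control. Weighed pellets were supplied 10 min later. Remaining food including spillage was weighed at 3, 6 and 24 h; n=4.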

5HT2A receptor = 5HT2A receptor (Homo sapiens, UniProt P28223); test: Positive allosteric modulation of 5HT2A receptor (unknown origin) expressed in HEK293 cells co-expressing NFAT-RE assessed as increase in serotonin-induced reponse at 1 uM after 6 to 12 hrs by Bright-Glo luciferase reporter gene assay relative to serotonin; format: cell-based; conditions: HEK293 cells expressing 5HT2A receptor and NFAT-RE reporter; procedure, shortened: as §2
5HT2A receptor, sequence (P28223 whole entry): as above

5HT2B receptor = 5HT2B receptor (Homo sapiens, UniProt P41595); test: Positive allosteric modulation of 5HT2B receptor (unknown origin) expressed in HEK293 cells co-expressing NFAT-RE assessed as increase in serotonin-induced reponse at 1 uM after 6 to 12 hrs by Bright-Glo luciferase reporter gene assay relative to serotonin; format: cell-based; conditions: HEK293 cells expressing 5HT2B receptor and NFAT-RE reporter; procedure, shortened: as §2
5HT2B receptor, sequence (P41595 whole entry): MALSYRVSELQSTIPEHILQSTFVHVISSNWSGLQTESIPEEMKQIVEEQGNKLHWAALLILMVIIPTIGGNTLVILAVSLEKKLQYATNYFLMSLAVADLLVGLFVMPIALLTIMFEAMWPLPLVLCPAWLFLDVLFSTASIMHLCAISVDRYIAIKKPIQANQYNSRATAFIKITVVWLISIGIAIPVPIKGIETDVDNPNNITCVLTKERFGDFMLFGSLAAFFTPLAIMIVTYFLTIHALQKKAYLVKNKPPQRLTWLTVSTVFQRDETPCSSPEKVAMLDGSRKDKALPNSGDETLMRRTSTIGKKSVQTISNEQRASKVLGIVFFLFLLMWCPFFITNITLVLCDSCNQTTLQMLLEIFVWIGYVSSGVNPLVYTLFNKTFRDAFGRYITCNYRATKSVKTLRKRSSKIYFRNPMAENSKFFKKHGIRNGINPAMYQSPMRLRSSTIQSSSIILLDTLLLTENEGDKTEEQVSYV

[5] = target: T1, 5-hydroxytryptamine receptor 2C (Homo sapiens); test: Agonist activity at 5HT2C receptor (unknown origin) expressed in HEK293 cells co-expressing NFAT-RE at 10 uM after 6 to 12 hrs by Bright-Glo luciferase reporter gene assay relative to control; format: cell-based; procedure, shortened: as §1
[6] = target: T2, 5-hydroxytryptamine receptor 2A; test: Agonist activity at 5HT2A receptor (unknown origin) expressed in HEK293 cells co-expressing NFAT-RE after 6 to 12 hrs by Bright-Glo luciferase reporter gene assay; format: cell-based
Procedure, shortened: (§3)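 HEK293T cells transiently co-transfected (PEI) with 0.1 µg/well receptor plasmid (5-HT2A, 5-HT2B or 5-HT2C) plus 0.1 µg/well NFAT-RE luciferase reporter, plated 50,000 cells/well 24 h before treatment. Compounds tested in triplicate from 10 µM down to 0.01 nM in HBSS/20 mM HEPES pH 7.4, incubated 6-12 h. Luminescence read within 5 min of Bright-Glo (1 mg/ml final). RLU fitted by non-linear regression; 5-HT Emax set to 100%.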

[7] = target: T3, 5-hydroxytryptamine receptor 2B (Homo sapiens, UniProt P41595); test: Negative allosteric modulation of 5HT2B receptor (unknown origin) expressed in HEK293 cells co-expressing NFAT-RE assessed as reduction in serotonin-induced reponse after 6 to 12 hrs by Bright-Glo luciferase reporter gene assay; format: cell-based; procedure, shortened: as §2
T3 sequence (P41595 whole entry): as above

[8] = target: T1, 5-hydroxytryptamine receptor 2C (Homo sapiens); test: Positive allosteric modulation of 5HT2C receptor (unknown origin) expressed in HEK293 cells co-expressing NFAT-RE assessed as increase in serotonin-induced reponse at 1 uM after 6 to 12 hrs by Bright-Glo luciferase reporter gene assay relative to serotonin; format: cell-based; procedure, shortened: as §2
[9] = target: T4, 5-hydroxytryptamine receptor 2C (Homo sapiens, UniProt P28335); test: Positive allosteric modulation of 5HT2C receptor (unknown origin) expressed in HEK293 cells co-expressing NFAT-RE assessed as increase in serotonin-induced reponse after 6 to 12 hrs by Bright-Glo luciferase reporter gene assay; format: cell-based; procedure, shortened: as §2
T4 sequence (P28335 whole entry): T1 sequence (whole entry)

[10] = target: T1, 5-hydroxytryptamine receptor 2C (Homo sapiens); test: Positive allosteric modulation of 5HT2C receptor (unknown origin) expressed in HEK293 cells co-expressing NFAT-RE assessed as increase in serotonin-induced reponse at 100 nM after 6 to 12 hrs by Bright-Glo luciferase reporter gene assay relative to serotonin; format: cell-based; procedure, shortened: as §2
[11] = target: T3, 5-hydroxytryptamine receptor 2B; test: Agonist activity at 5HT2B receptor (unknown origin) expressed in HEK293 cells co-expressing NFAT-RE after 6 to 12 hrs by Bright-Glo luciferase reporter gene assay; format: cell-based; procedure, shortened: as §3
[12] = target: T3, 5-hydroxytryptamine receptor 2B; test: Positive allosteric modulation of 5HT2B receptor (unknown origin) expressed in HEK293 cells co-expressing NFAT-RE assessed as increase in serotonin-induced reponse after 6 to 12 hrs by Bright-Glo luciferase reporter gene assay; format: cell-based; procedure, shortened: as §2
[13] = target: T1, 5-hydroxytryptamine receptor 2C (Homo sapiens); test: Positive allosteric modulation of 5HT2C receptor (unknown origin) expressed in HEK293 cells co-expressing NFAT-RE assessed as increase in serotonin-induced intracellular calcium flux at 1 uM preincubated for 15 mins followed by serotonin stimulation and measured for 120 secs by Fluo-4NW dye based fluorescence assay relative to serotonin; format: functional, cell-based
Procedure, shortened: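 5-HT2C-transfected HEK293T cells, 50,000 cells/well, loaded with Fluo-4NW calcium dye. Compound (1 µM) preincubated 15 min. 5-HT then added at 35 µl/min and fluorescence (ex 494/em 516 nm) recorded for 120 s. Fold change was calculated against baseline from the first 5 s before ligand addition. Emax normalized to 5-HT alone.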

[14] = target: T1, 5-hydroxytryptamine receptor 2C (Homo sapiens); test: Positive allosteric modulation of 5HT2C receptor (unknown origin) expressed in HEK293 cells co-expressing NFAT-RE assessed as increase in serotonin-induced reponse at 10 uM after 6 to 12 hrs by Bright-Glo luciferase reporter gene assay relative to serotonin; format: cell-based; procedure, shortened: as §2
[15] = target: T1, 5-hydroxytryptamine receptor 2C (Homo sapiens); test: Agonist activity at 5HT2C receptor (unknown origin) expressed in HEK293 cells co-expressing NFAT-RE after 6 to 12 hrs by Bright-Glo luciferase reporter gene assay; format: cell-based; procedure, shortened: as §3

Q: With O=C(c1ccc(N2CCN(Cc3ccccc3)CC2)cc1)C1CC1 as the compound, how does the Activity (Rattus norvegicus [1]) read?
A: Its Activity is “Active”.

Q: And the Activity [2]?
A: The Activity was “inactive”.

Q: What about the EC50 [3] of the same compound?
A: Its EC50 is 38 nM.

Q: What about the Activity (Rattus norvegicus [4]) of the same compound?
A: Its Activity is “inactive”.

Q: And the Emax at 1 µM (5HT2A receptor)?
A: Its Emax at 1 µM is 99%.

Q: What about the Emax at 1 µM (5HT2B receptor) of the same compound?
A: The Emax at 1 µM was 118%.

Q: What about the fold change (FC) [5] of the same compound?
A: The fold change (FC) was 2.

Q: What about the Activity [6] of the same compound?
A: Its Activity is “Not Active”.

Q: What about the Activity [7] of the same compound?
A: The Activity was “Dose-dependent effect”.

Q: And the Emax [8]?
A: Its Emax is 139 to 146%.

Q: And the EC50 [9]?
A: Its EC50 is 5.01 nM.

Q: And the Activity [10]?
A: Its Activity is “Active”.

Q: What about the Activity [11] of the same compound?
A: Its Activity is “Not Active”.

Q: And the EC50 [12]?
A: The EC50 was 11.7 nM.

Q: What about the Emax [13] of the same compound?
A: Its Emax is 124%.

Q: And the Emax [14]?
A: Its Emax is 149%.

Q: And the Activity [15]?
A: The Activity was “inactive”.
